Results from ChEMBL document CHEMBL4616602, “Design and biological evaluation of tetrahydropyridine derivatives as novel human GPR119 agonists” (Bioorg Med Chem Lett, 2020).
Converted amounts (≈) assume the structure as drawn. The source made the active and inactive calls. No cut-off for these calls is given here.

Tests used:
[1] = target: T1, Glucose-dependent insulinotropic receptor (Homo sapiens) (UniProt Q8TDV5); test: Agonist activity at GPR119 (unknown origin) assessed as increase in cAMP level at 10 uM by cAMP HTRF assay relative to oleoylethanolamide; type: functional
T1 sequence (whole entry): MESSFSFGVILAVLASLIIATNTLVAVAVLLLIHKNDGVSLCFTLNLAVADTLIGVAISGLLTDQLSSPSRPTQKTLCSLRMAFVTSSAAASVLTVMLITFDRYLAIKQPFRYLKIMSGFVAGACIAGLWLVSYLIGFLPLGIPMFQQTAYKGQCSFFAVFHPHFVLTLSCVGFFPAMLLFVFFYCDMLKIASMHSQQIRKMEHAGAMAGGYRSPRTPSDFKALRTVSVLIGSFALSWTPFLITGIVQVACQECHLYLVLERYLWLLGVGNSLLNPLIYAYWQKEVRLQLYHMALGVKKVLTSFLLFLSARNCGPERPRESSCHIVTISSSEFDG
Procedure, shortened: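 Cell-based GPR119 agonism at a single 10 μM concentration. Response is expressed as percent of the maximal efficacy of the reference agonist oleoylethanolamide (OEA). Values are means.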

[2] = target: T2, Glucose-dependent insulinotropic receptor (Homo sapiens, UniProt Q8TDV5); test: Agonist activity at GPR119 (unknown origin) assessed as increase in cAMP level by cAMP HTRF assay; type: functional
T2 sequence (Q8TDV5 whole entry): T1 sequence (whole entry)
Procedure, shortened: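 Cell-based GPR119 agonist assay with a top test concentration of 10 μM. EC50 values are reported as means.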

[3] = test system: Mus musculus; test: Hypoglycemic activity in C57BL/6 mouse assessed as reduction in blood glucose AUC at 100 mg/kg, po measured after 2 hrs by glucose challenge by OGTT relative to control; type: functional; set-up: scale not given: the % may be the effect or the level left
Procedure, shortened: (§1)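 Normal male C57BL/6J mice received vehicle or compound at 20, 50 or 100 mg/kg, then a glucose challenge of 2 g/kg (10 ml/kg). Blood glucose was followed over 0–120 min and AUC0–120 min calculated. Mean ± SD, n=6, versus vehicle group.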

[4] = test system: Mus musculus; test: Hypoglycemic activity in C57BL/6 mouse assessed as reduction in blood glucose AUC at 20 and 50 mg/kg, po measured immediately by glucose challenge by OGTT relative to control; type: functional; set-up: scale not given: the % may be the effect or the level left; procedure, shortened: as §1
[5] = test system: Mus musculus; test: Hypoglycemic activity in C57BL/6 mouse assessed as reduction in blood glucose AUC at 20 and 50 mg/kg, po measured after 2 hrs by glucose challenge by OGTT relative to control; type: functional; set-up: scale not given: the % may be the effect or the level left; procedure, shortened: as §1
[6] = test system: Mus musculus; test: Hypoglycemic activity in C57BL/6 mouse […] model assessed as reduction in blood glucose AUC at 20 mg/kg, po administered for 28 days and measured after 2 hrs on day 28 by glucose challenge by OGTT relative to control; type: functional; set-up: scale not given: the % may be the effect or the level left
Procedure, shortened: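 Diet-induced obese mice were dosed with 20 mg/kg repeatedly for 28 days. On day 28 an OGTT (2 g/kg glucose) was run with blood glucose tracked over 0–120 min and AUC0–120 min derived. Fasting glucose was also taken at day 28. Mean ± SD, n=6, versus vehicle.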

[7] = Toxicity in C57BL/6 mouse […] model assessed as reduction in food intake at 20 mg/kg, po observed for 4 weeks; type: organism-based; conditions: in vivo, 672 h
Procedure, shortened: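 Diet-induced obese mice were treated at 20 mg/kg for 4 weeks, and average food intake was recorded over the treatment period. Mean ± SD, n=6, compared with vehicle.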

[8] = test system: Mus musculus; test: Antidiabetic activity in C57BL/6 mouse […] model assessed as reduction in body weight gain at 20 mg/kg, po administered for 4 weeks and measured on day 28; type: functional, organism-based
Procedure, shortened: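 Diet-induced obese mice were given 20 mg/kg for 4 weeks, with body weight recorded through day 28. Mean ± SD, n=6, versus vehicle group.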

[9] = Solubility of compound; type: physicochemical
Procedure, shortened: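 Aqueous solubility (logS and mg/ml) was calculated in silico, not measured experimentally.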

Row | SMILES | Emax [1] [%] | EC50 [2] [nM] | other results
1 | CC(C)(C)OC(=O)N1CC=C(c2nc(CNc3cc(C(F)(F)F)cc(C(F)(F)F)c3)cs2)CC1 | -2.16 |  | 
2 | CCc1ccc(N2CC=C(c3nc(COc4ccc(-n5cnnn5)cc4)cs3)CC2)nc1 | 78.5 |  | 
3 | COc1ccc(Br)cc1OCc1csc(C2=CCN(C(=O)OC(C)(C)C)CC2)n1 | -14.2 |  | 
4 | CC(C)(C)OC(=O)N1CC=C(c2nc(COc3ccc4c(c3)OCO4)cs2)CC1 | 11.5 |  | 
5 | CCc1cnc(N2CCC(c3nc(COc4ccc(-n5cnnn5)cc4)cs3)CC2)nc1 [MBX-2982] | 113 | 3.9 | Activity [3]: 29.22%; Activity [4]: 18.47%; Activity [5]: 26.72%; Activity [6]: 23.61%; Activity [7]: Non-Toxic; Activity [8]: Active; solubility [9]: 37 µg/mL (≈ 82.5 µM)
6 | CC(C)(C)OC(=O)N1CC=C(c2nc(COc3ccc(OC(F)(F)F)cc3)cs2)CC1 | 7.04 |  | 
7 | COc1ccc(C(C)=O)cc1OCc1csc(C2=CCN(C(=O)OC(C)(C)C)CC2)n1 | -5.65 |  | 
8 | CCCCCCCC/C=C\CCCCCCCC(=O)NCCO [OLEOYLETHANOLAMIDE] |  | 930 | 
9 | CCc1ccc(N2CC=C(c3nc(COc4ccc(-n5cnnn5)cc4Cl)cs3)CC2)nc1 | 72.7 |  | 
10 | COc1ccc(OCc2csc(C3=CCN(C(=O)OC(C)(C)C)CC3)n2)cc1OC | 10.7 |  | 
11 | CCc1cnc(N2CC=C(c3nc(COc4ccc(-n5cnnn5)cc4Cl)cs3)CC2)nc1 | 109 | 10.2 | Activity [3]: 12.11%
12 | COc1ccc(NCc2csc(C3=CCN(C(=O)OC(C)(C)C)CC3)n2)c(OC)c1 | -7.44 |  | 
13 | CCc1ccc(N2CC=C(c3nc(COc4ccc(-n5cnnn5)cc4F)cs3)CC2)nc1 | 89.6 |  | 
14 | CCc1cnc(N2CC=C(c3nc(COc4ccc(S(C)(=O)=O)cc4)cs3)CC2)nc1 | 105 | 70.5 | 
15 | CC(C)(C)OC(=O)N1CC=C(c2nc(COc3ccc(C(C)(C)C)cc3C(C)(C)C)cs2)CC1 | 1.7 |  | 
16 | CCCC(=O)c1ccc(OCc2csc(C3=CCN(C(=O)OC(C)(C)C)CC3)n2)cc1 | 62.5 |  | 
17 | CC(C)(C)OC(=O)N1CC=C(c2nc(COc3ccc(S(C)(=O)=O)cc3)cs2)CC1 | 78 | 678 | 
18 | CCc1cnc(N2CC=C(c3nc(COc4ccc(-n5cnnn5)cc4)cs3)CC2)nc1 | 110 | 4.9 | Activity [3]: 35.05%; Activity [4]: 20.11%; Activity [5]: 26.77%; Activity [6]: 34.8%; Activity [7]: Non-Toxic; Activity [8]: Active; solubility [9]: 56 µg/mL (≈ 125 µM)
19 | CCc1ccc(N2CC=C(c3nc(COc4ccc(S(C)(=O)=O)cc4)cs3)CC2)nc1 | 71.5 |  | 
20 | CCc1cnc(N2CC=C(c3nc(COc4ccc(-n5cnnn5)cc4F)cs3)CC2)nc1 | 115 | 8.8 | Activity [3]: 26.81%; Activity [4]: 1.2%; Activity [5]: 14.16%
21 | CC(C)(C)OC(=O)N1CC=C(c2nc(COc3ccc(C4CCCCC4)cc3)cs2)CC1 | 19.7 |  | 
22 | COC(=O)c1sccc1NCc1csc(C2=CCN(C(=O)OC(C)(C)C)CC2)n1 | 13 |  | 

Second part, led by results:

Row | Emax [1] [%] | EC50 [2] [nM] | SMILES | other results
23 | 5.25 |  | CC(C)(C)OC(=O)N1CC=C(c2nc(CNc3ccc(Cl)c(I)c3)cs2)CC1 | 
24 | 95.4 | 113 | CC(C)(C)OC(=O)N1CC=C(c2nc(COc3ccc(-n4cnnn4)cc3)cs2)CC1 | 
25 | -7.34 |  | CC(C)(C)OC(=O)N1CC=C(c2nc(COc3ccc(Cl)cc3)cs2)CC1 | 
26 | 8.4 |  | COc1ccc(-n2cnnn2)cc1OCc1csc(C2=CCN(C(=O)OC(C)(C)C)CC2)n1 | 
27 | -2.17 |  | CC(C)(C)OC(=O)N1CC=C(c2nc(COc3cccc(-n4cnnn4)c3)cs2)CC1 | 
28 | 94.4 | 107 | CC(C)(C)OC(=O)N1CC=C(c2nc(COc3ccc(-n4cnnn4)cc3Cl)cs2)CC1 | 
29 | 105 | 108 | CC(C)(C)OC(=O)N1CC=C(c2nc(COc3ccc(-n4cnnn4)cc3F)cs2)CC1 | 
30 | 26 |  | CC(C)(C)OC(=O)N1CC=C(c2nc(CNc3ccc(S(C)(=O)=O)cc3)cs2)CC1 | 
31 | -6.25 |  | COc1ccc(NCc2csc(C3=CCN(C(=O)OC(C)(C)C)CC3)n2)cc1OC | 
32 | 35.5 |  | CC(C)(C)OC(=O)N1CC=C(c2nc(CNc3ccc(-n4cnnn4)cc3)cs2)CC1 | 
